The source made the active and inactive calls. No cut-off for these calls is given here.
What was measured:
Mus musculus [1] = test: Toxicity in DBA/2 mouse allografted with mouse P388 cells assessed as change in body weight at 365 mg/kg/day, ip for 9 days compound administered through water+alcohol vehicle; format: organism-based; set-up: route intraperitoneal; conditions: in vivo, 216 h
How it was run: (§1)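 DBA/2 mice bearing P388 lymphocytic leukemia received one intraperitoneal injection per day for 9 days, given in the vehicle named for each test (water/alcohol-based, saline or saline + Tween 80). Toxicity was noted during dosing alongside survival scoring (T/C, treated versus control mean survival time).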

Mus musculus [2] = test: Toxicity in DBA/2 mouse allografted with mouse P388 cells assessed as change in body weight at 240 mg/kg/day, ip for 9 days compound administered through water+alcohol vehicle; format: organism-based; set-up: route intraperitoneal; conditions: in vivo, 216 h; how it was run: as §1
Mus musculus [3] = test: Toxicity in DBA/2 mouse allografted with mouse P388 cells assessed as change in body weight at 160 mg/kg/day, ip for 9 days compound administered through water+alcohol vehicle; format: organism-based; set-up: route intraperitoneal; conditions: in vivo, 216 h; how it was run: as §1
Mus musculus [4] = test: Toxicity in DBA/2 mouse allografted with mouse P388 cells assessed as change in body weight at 80 mg/kg/day, ip for 9 days compound administered through water+alcohol vehicle; format: organism-based; set-up: route intraperitoneal; conditions: in vivo, 216 h; how it was run: as §1
Mus musculus [5] = test: Toxicity in DBA/2 mouse allografted with mouse P388 cells assessed as change in body weight at 40 mg/kg/day, ip for 9 days compound administered through water+alcohol vehicle; format: organism-based; set-up: route intraperitoneal; conditions: in vivo, 216 h; how it was run: as §1
Mus musculus [6] = test: Toxicity in DBA/2 mouse allografted with mouse P388 cells at 400 mg/kg/day, ip for 9 days; format: organism-based; set-up: route intraperitoneal; conditions: in vivo, 216 h; how it was run: as §1
P388 [7] = test: Antitumor activity against mouse P388 cells allografted in DBA/2 mouse assessed as host survival at 365 mg/kg/day, ip for 9 days compound administered through water+alcohol vehicle relative to control; format: functional; conditions: route intraperitoneal
How it was run: (§2)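 P388 lymphocytic leukemia in DBA/2 mice. Dosing was one intraperitoneal injection per day for 9 days in the vehicle stated. […] Duplicate tests were run for some doses.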

P388 [8] = test: Antitumor activity against mouse P388 cells allografted in DBA/2 mouse assessed as host survival at 240 mg/kg/day, ip for 9 days compound administered through water+alcohol vehicle relative to control; format: functional; conditions: route intraperitoneal; how it was run: as §2
P388 [9] = test: Antitumor activity against mouse P388 cells allografted in DBA/2 mouse assessed as host survival at 160 mg/kg/day, ip for 9 days compound administered through water+alcohol vehicle relative to control; format: functional; conditions: route intraperitoneal; how it was run: as §2
P388 [10] = test: Antitumor activity against mouse P388 cells allografted in DBA/2 mouse assessed as host survival at 80 mg/kg/day, ip for 9 days compound administered through water+alcohol vehicle relative to control; format: functional; conditions: route intraperitoneal; how it was run: as §2
P388 [11] = test: Antitumor activity against mouse P388 cells allografted in DBA/2 mouse assessed as host survival at 40 mg/kg/day, ip for 9 days compound administered through water+alcohol vehicle relative to control; format: functional; conditions: route intraperitoneal; how it was run: as §2
Mus musculus [12] = test: Toxicity in DBA/2 mouse allografted with mouse P388 cells at 480 mg/kg/day, ip for 9 days; format: organism-based; set-up: route intraperitoneal; conditions: in vivo, 216 h; how it was run: as §1
P388 [13] = test: Antitumor activity against mouse P388 cells allografted in ip dosed DBA/2 mouse administered for 9 days; format: functional, organism-based
How it was run: (§3)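 P388 lymphocytic leukemia in DBA/2 mice; one intraperitoneal injection per day for 9 days. […] Injection vehicles were water + alcohol, saline + Tween 80, or aqueous 0.5% citric acid. Some tests were duplicated, and 30-day cures were recorded.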

L1210 = test: Antitumor activity against mouse L1210 cells allografted in DBA/2 mouse at 25 to 200 mg/kg; format: functional, organism-based
P388 [14] = test: Antitumor activity against mouse P388 cells allografted in DBA/2 mouse assessed as disease cure at 365 mg/kg/day, ip for 9 days compound administered through water+alcohol vehicle measured after 30 days; format: functional, organism-based; how it was run: as §3
Mus musculus [15] = test: Toxicity in DBA/2 mouse allografted with mouse P388 cells assessed as change in body weight at 320 mg/kg/day, ip for 9 days compound administered through water+alcohol vehicle; format: organism-based; set-up: route intraperitoneal; conditions: in vivo, 216 h; how it was run: as §1
Mus musculus [16] = test: Toxicity in DBA/2 mouse allografted with mouse P388 cells assessed as change in body weight at 8.8 mg/kg/day, ip for 9 days compound administered through water+alcohol vehicle; format: organism-based; set-up: route intraperitoneal; conditions: in vivo, 216 h; how it was run: as §1
P388 [17] = test: Antitumor activity against mouse P388 cells allografted in DBA/2 mouse assessed as host survival at 20 mg/kg/day, ip for 9 days compound administered through 0.5% citric acid vehicle; format: functional, organism-based; how it was run: as §3
P388 [18] = test: Antitumor activity against mouse P388 cells allografted in DBA/2 mouse assessed as host survival at 20 mg/kg/day, ip for 9 days compound administered through water+alcohol vehicle relative to control; format: functional; conditions: route intraperitoneal; how it was run: as §2
P388 [19] = test: Antitumor activity against mouse P388 cells allografted in DBA/2 mouse assessed as host survival at 13 mg/kg/day, ip for 9 days compound administered through water+alcohol vehicle relative to control; format: functional; conditions: route intraperitoneal; how it was run: as §2
P388 [20] = test: Antitumor activity against mouse P388 cells allografted in DBA/2 mouse assessed as host survival at 320 mg/kg/day, ip for 9 days compound administered through water+alcohol vehicle relative to control; format: functional; conditions: route intraperitoneal; how it was run: as §2
P388 [21] = test: Antitumor activity against mouse P388 cells allografted in DBA/2 mouse assessed as host survival at 8.8 mg/kg/day, ip for 9 days compound administered through water+alcohol vehicle relative to control; format: functional; conditions: route intraperitoneal; how it was run: as §2
Mus musculus [22] = test: Toxicity in DBA/2 mouse allografted with mouse P388 cells assessed as change in body weight at 20 mg/kg/day, ip for 9 days compound administered through water+alcohol vehicle; format: organism-based; set-up: route intraperitoneal; conditions: in vivo, 216 h; how it was run: as §1
Mus musculus [23] = test: Toxicity in DBA/2 mouse allografted with mouse P388 cells assessed as change in body weight at 13 mg/kg/day, ip for 9 days compound administered through water+alcohol vehicle; format: organism-based; set-up: route intraperitoneal; conditions: in vivo, 216 h; how it was run: as §1
Mus musculus [24] = test: Toxicity in DBA/2 mouse allografted with mouse P388 cells assessed as change in body weight at 5.9 mg/kg/day, ip for 9 days compound administered through water+alcohol vehicle; format: organism-based; set-up: route intraperitoneal; conditions: in vivo, 216 h
Mus musculus [25] = test: Toxicity in DBA/2 mouse allografted with mouse P388 cells assessed as change in body weight at 4 mg/kg/day, ip for 9 days compound administered through saline vehicle; format: organism-based; set-up: route intraperitoneal; conditions: in vivo, 216 h
Mus musculus [26] = test: Toxicity in DBA/2 mouse allografted with mouse P388 cells assessed as change in body weight at 2 mg/kg/day, ip for 9 days compound administered through saline vehicle; format: organism-based; set-up: route intraperitoneal; conditions: in vivo, 216 h
P388 [27] = test: Antitumor activity against mouse P388 cells allografted in DBA/2 mouse assessed as host survival at 5.9 mg/kg/day, ip for 9 days compound administered through water+alcohol vehicle relative to control; format: functional; conditions: route intraperitoneal; how it was run: as §2
P388 [28] = test: Antitumor activity against mouse P388 cells allografted in DBA/2 mouse assessed as host survival at 4 mg/kg/day, ip for 9 days compound administered through saline vehicle relative to control; format: functional; conditions: route intraperitoneal; how it was run: as §2
P388 [29] = test: Antitumor activity against mouse P388 cells allografted in DBA/2 mouse assessed as host survival at 2 mg/kg/day, ip for 9 days compound administered through saline vehicle relative to control; format: functional; conditions: route intraperitoneal; how it was run: as §2
P388 [30] = test: Antitumor activity against mouse P388 cells allografted in DBA/2 mouse at 480 mg/kg/day, ip for 9 days; format: functional, organism-based; how it was run: as §3
Mus musculus [31] = test: Toxicity in DBA/2 mouse allografted with mouse P388 cells assessed as change in body weight at 20 mg/kg/day, ip for 9 days compound administered through water+acetone vehicle; format: organism-based; set-up: route intraperitoneal; conditions: in vivo, 216 h; how it was run: as §1
P388 [32] = test: Antitumor activity against mouse P388 cells allografted in DBA/2 mouse assessed as host survival at 20 mg/kg/day, ip for 9 days compound administered through water+acetone vehicle relative to control; format: functional; conditions: route intraperitoneal; how it was run: as §2

In the case of `C=C(CC(=O)OC)C(=O)O[C@@H]1C(OC)=C[C@]23CCCN2CCc2cc4c(cc2[C@H]13)OCO4` [listing 1 of 2 here], the Activity (Mus musculus [1]) is reported as -3 g, the Activity (Mus musculus [2]) is reported as -1.4 g and the Activity (Mus musculus [3]) is reported as -1.1 g. The Activity (Mus musculus [4]) was -0.1 g, the Activity (Mus musculus [5]) was -1.3 g and the Activity (Mus musculus [6]) was “Toxic”. For the same compound, the T/C (P388 [7]) was 198%, the T/C (P388 [8]) was 169% and the T/C (P388 [9]) was 167%. It also gave a T/C (P388 [10]) of 173% and a T/C (P388 [11]) of 135%.
For `C=C(CC(=O)OC)C(=O)O[C@@H]1C(OC)=C[C@]23CCCN2CCc2cc4c(cc2[C@H]13)OCO4` (single isomer, unassigned) [listing 1 of 2 here], the Activity (Mus musculus [12]) was “Toxic”.
With `CCOC(=O)O[C@@H]1C(OC)=C[C@]23CCCN2CCc2cc4c(cc2[C@H]13)OCO4` the Activity (P388 [13]) was “inactive”.
With `C=C(CC(=O)OC)C(=O)O[C@@H]1C(OC)=C[C@]23CCCN2CCc2cc4c(cc2[C@H]13)OCO4` [listing 2 of 2 here] the Activity (L1210) was “inactive” and the Activity (P388 [14]) was “Active”.
Work on `COC1=C[C@]23CCCN2CCc2cc4c(cc2[C@@H]3[C@@H]1OC(=O)OCC(Cl)(Cl)Cl)OCO4` yielded an Activity (Mus musculus [3]) of -0.9 g, an Activity (Mus musculus [4]) of -1.3 g and an Activity (Mus musculus [5]) of -0.4 g. For the same compound, the Activity (Mus musculus [15]) was -1 g, the Activity (Mus musculus [16]) was -0.3 g and the Activity (P388 [17]) was “inactive”. The T/C (P388 [18]) was 128%, the T/C (P388 [19]) was 138% and the T/C (P388 [9]) was 155%. It also gave a T/C (P388 [10]) of 160%, a T/C (P388 [11]) of 140% and a T/C (P388 [20]) of 172%. The T/C (P388 [21]) was 170%, the Activity (Mus musculus [22]) was -2.7 g and the Activity (Mus musculus [23]) was -0.5 g.
In the case of `COC(=O)C[C@](O)(CCC(C)C)C(=O)O[C@@H]1C(OC)=C[C@]23CCCN2CCc2cc4c(cc2[C@H]13)OCO4` [DEOXYHARRINGTONINE], the Activity (Mus musculus [24]) is reported as -0.9 g, the Activity (Mus musculus [25]) is reported as 0 g and the Activity (Mus musculus [26]) is reported as 0.8 g. It also gave a T/C (P388 [27]) of 184%, a T/C (P388 [28]) of 174% and a T/C (P388 [29]) of 126%.
In the case of `C=C(CC(=O)OC)C(=O)O[C@@H]1C(OC)=C[C@]23CCCN2CCc2cc4c(cc2[C@H]13)OCO4` (single isomer, unassigned) [listing 2 of 2 here], the Activity (P388 [30]) is reported as “inactive”.
`C/C=C/C=C/C(=O)O[C@@H]1C(OC)=C[C@]23CCCN2CCc2cc4c(cc2[C@H]13)OCO4` gave an Activity (Mus musculus [4]) of 0.9 g, an Activity (Mus musculus [5]) of -1.8 g and a T/C (P388 [18]) of 130%. For the same compound, the T/C (P388 [10]) was 150%, the T/C (P388 [11]) was 125% and the Activity (Mus musculus [22]) was 0.9 g.
`COC(=O)/C(=C/C(=O)O[C@@H]1C(OC)=C[C@]23CCCN2CCc2cc4c(cc2[C@H]13)OCO4)CCC(C)C` gave an Activity (Mus musculus [31]) of 0.9 g and a T/C (P388 [32]) of 131%.

Source: ChEMBL document CHEMBL3244241, “Synthesis of cephalotaxine esters and correlation of their structures with antitumor activity” (J Med Chem, 1977)
